≈ marks a conversion by molar mass, not a printed value. Calls of active or inactive are those of the source. The calls are words filed in the database; no cut-off is given here.
Assays:
[1] = system: Staphylococcus aureus; test: Antimicrobial activity against Staphylococcus aureus ATCC 29213 by broth microdilution method
[2] = system: Escherichia coli; test: Antimicrobial activity against Escherichia coli ATCC 25922 by broth microdilution method
[3] = system: Candida albicans; test: Antimicrobial activity against Candida albicans ATCC 10231 by broth microdilution method
[4] = system: Staphylococcus aureus; test: Antimicrobial activity against Staphylococcus aureus; type: functional
[5] = biological target: Vascular endothelial growth factor receptor 2 (Homo sapiens, UniProt P35968); test: Inhibition of VEGFR2 (unknown origin)
Vascular endothelial growth factor receptor 2, sequence (P35968 whole entry): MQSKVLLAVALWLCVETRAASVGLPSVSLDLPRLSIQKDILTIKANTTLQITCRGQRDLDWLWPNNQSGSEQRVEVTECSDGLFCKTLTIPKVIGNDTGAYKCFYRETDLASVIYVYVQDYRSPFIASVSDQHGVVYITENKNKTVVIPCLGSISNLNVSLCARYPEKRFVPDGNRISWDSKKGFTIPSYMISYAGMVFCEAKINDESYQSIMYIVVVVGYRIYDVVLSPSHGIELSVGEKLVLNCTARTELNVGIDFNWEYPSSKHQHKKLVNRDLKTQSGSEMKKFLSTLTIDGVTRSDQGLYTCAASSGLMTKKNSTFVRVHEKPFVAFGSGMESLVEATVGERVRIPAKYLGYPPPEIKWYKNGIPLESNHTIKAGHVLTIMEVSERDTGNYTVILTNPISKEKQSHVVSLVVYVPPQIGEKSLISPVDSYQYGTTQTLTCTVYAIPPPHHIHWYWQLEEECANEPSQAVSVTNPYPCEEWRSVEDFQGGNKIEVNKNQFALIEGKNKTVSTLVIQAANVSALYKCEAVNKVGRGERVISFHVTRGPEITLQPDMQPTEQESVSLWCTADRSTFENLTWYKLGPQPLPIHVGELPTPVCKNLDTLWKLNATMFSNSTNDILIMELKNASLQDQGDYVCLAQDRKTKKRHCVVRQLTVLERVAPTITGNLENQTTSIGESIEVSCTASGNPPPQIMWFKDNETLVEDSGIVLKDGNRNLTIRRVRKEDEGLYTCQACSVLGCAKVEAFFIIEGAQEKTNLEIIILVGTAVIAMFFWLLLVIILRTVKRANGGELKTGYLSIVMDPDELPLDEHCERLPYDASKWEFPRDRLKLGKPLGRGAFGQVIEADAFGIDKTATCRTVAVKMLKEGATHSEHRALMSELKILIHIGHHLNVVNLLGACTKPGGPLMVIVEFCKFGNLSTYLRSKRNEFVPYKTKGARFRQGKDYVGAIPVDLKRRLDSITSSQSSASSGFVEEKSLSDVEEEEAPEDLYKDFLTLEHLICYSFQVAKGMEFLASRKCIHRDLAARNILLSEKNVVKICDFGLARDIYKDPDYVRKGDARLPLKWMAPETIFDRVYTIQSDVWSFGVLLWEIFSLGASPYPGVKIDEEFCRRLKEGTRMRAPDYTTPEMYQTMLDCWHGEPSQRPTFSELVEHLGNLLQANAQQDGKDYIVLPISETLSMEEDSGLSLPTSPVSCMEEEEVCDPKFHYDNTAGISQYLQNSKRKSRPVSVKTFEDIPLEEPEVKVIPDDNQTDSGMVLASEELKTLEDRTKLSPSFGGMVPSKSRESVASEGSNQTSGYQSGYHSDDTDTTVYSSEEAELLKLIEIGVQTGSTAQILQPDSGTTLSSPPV

[6] = Upregulation of p53 gene expression in human A549 cells assessed as fold increase by qRT-PCR analysis; type: functional
Method in brief: (§1)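 A549/ATCC cells treated, total RNA DNase-treated and checked by 260/280 ratio (1.8–2.1). Reverse transcription with oligo-dT and MuLV RT: 25 °C 10 min, 42 °C 1 h, 99 °C 5 min. qPCR of 40 cycles (95 °C 15 s, 55 °C 30 s, 72 °C 30 s) followed by melt curve. Relative expression by the 2−ΔΔCT method, mean ± SEM.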

[7] = Upregulation of Bax gene expression in human A549 cells assessed as fold increase by qRT-PCR analysis; type: functional
Method in brief: as §1

[8] = system: A549; test: Downregulation of Bcl-2 gene expression in human A549 cells by qRT-PCR analysis; type: functional, cell-based
Method in brief: as §1

Structure (SMILES)	MIC [1]	MIC [2]	MIC [3]	further results
CNC(C)[C@@H]1CC[C@@H](N)[C@@H](O[C@H]2[C@H](O)[C@@H](O[C@H]3OC[C@](C)(O)[C@H](NC)[C@H]3O)[C@H](N)C[C@@H]2N)O1.CN[C@@H]1[C@@H](O)[C@@H](O[C@@H]2[C@@H](O)[C@H](O[C@H]3O[C@H](C(C)N)CC[C@H]3N)[C@@H](N)C[C@H]2N)OC[C@]1(C)O.CN[C@@H]1[C@@H](O)[C@@H](O[C@@H]2[C@@H](O)[C@H](O[C@H]3O[C@H](CN)CC[C@H]3N)[C@@H](N)C[C@H]2N)OC[C@]1(C)O (some centres not stated)	0.5 µg/mL			
O=c1ccc(-c2ccc(NC(=S)Nc3cccc(Br)c3)cc2)n[nH]1	128 µg/mL (≈ 319 µM)	1020 µg/mL (≈ 2550 µM)	32 µg/mL (≈ 79.7 µM)	
O=c1ccc(-c2ccc(NS(=O)(=O)c3ccc(Cl)cc3)cc2)n[nH]1	128 µg/mL (≈ 354 µM)	256 µg/mL (≈ 708 µM)	256 µg/mL (≈ 708 µM)	
O=C(Nc1ccc(-c2ccc(=O)[nH]n2)cc1)Nc1cccc(Br)c1	128 µg/mL (≈ 332 µM)	512 µg/mL (≈ 1330 µM)	> 1020 µg/mL	
O=C(NC(=S)Nc1ccc(-c2ccc(=O)[nH]n2)cc1)c1ccc(Cl)c(F)c1	> 1020 µg/mL	> 1020 µg/mL	512 µg/mL (≈ 1270 µM)	
O=C(NC(=S)Nc1ccc(-c2ccc(=O)[nH]n2)cc1)c1ccc(F)c(Cl)c1	512 µg/mL (≈ 1270 µM)	256 µg/mL (≈ 635 µM)	512 µg/mL (≈ 1270 µM)	
O=c1ccc(/C=C/c2ccc(NC(=S)Nc3ccc(Cl)c(Cl)c3)cc2)n[nH]1	128 µg/mL (≈ 307 µM)	512 µg/mL (≈ 1230 µM)	512 µg/mL (≈ 1230 µM)	
O=C1CCC(c2ccc(NC(=S)NC(=O)c3ccc(Br)cc3)cc2)=NN1	512 µg/mL (≈ 1190 µM)	256 µg/mL (≈ 594 µM)	512 µg/mL (≈ 1190 µM)	
O=C(NC(=S)Nc1ccc(-c2ccc(=O)[nH]n2)cc1)c1c(Cl)cc(Cl)cc1Cl	128 µg/mL (≈ 282 µM)	256 µg/mL (≈ 564 µM)	512 µg/mL (≈ 1130 µM)	
O=C(NC(=S)Nc1ccc(Cl)cn1)c1ccc(N2CCCCC2)c([N+](=O)[O-])c1				MIC [4]: 0.06 µg/mL (≈ 0.143 µM)
O=c1ccc(/C=C/c2ccc(NS(=O)(=O)c3cccc(Br)c3)cc2)n[nH]1	1020 µg/mL (≈ 2370 µM)	512 µg/mL (≈ 1180 µM)	512 µg/mL (≈ 1180 µM)	
O=c1ccc(-c2ccc(NS(=O)(=O)c3cccc(Br)c3)cc2)n[nH]1	512 µg/mL (≈ 1260 µM)	256 µg/mL (≈ 630 µM)	64 µg/mL (≈ 158 µM)	
O=c1ccc(-c2ccc(NC(=S)Nc3ccc(Br)cc3)cc2)n[nH]1	128 µg/mL (≈ 319 µM)	512 µg/mL (≈ 1280 µM)	256 µg/mL (≈ 638 µM)	
O=C(Nc1ccc(F)cc1)Nc1ccc(-c2ccc(=O)[nH]n2)cc1	256 µg/mL (≈ 789 µM)	256 µg/mL (≈ 789 µM)	> 1020 µg/mL	
O=C(NC(=S)Nc1ccc(-c2ccc(=O)[nH]n2)cc1)c1ccc(F)cc1	256 µg/mL (≈ 695 µM)	256 µg/mL (≈ 695 µM)	512 µg/mL (≈ 1390 µM)	
O=c1ccc(/C=C/c2ccc(NS(=O)(=O)c3ccc(Cl)c(Cl)c3)cc2)n[nH]1	512 µg/mL (≈ 1210 µM)	512 µg/mL (≈ 1210 µM)	512 µg/mL (≈ 1210 µM)	
O=C(Nc1ccc2c(c1)OC(F)(F)O2)Nc1ccc(Cl)c(C(F)(F)F)c1				MIC [4]: 0.3 µg/mL (≈ 0.76 µM)
N#Cc1ccc(Oc2ccc3cccc(NC(=O)Nc4ccc(Cl)c(C(F)(F)F)c4)c3c2)cc1				MIC [4]: 1 µg/mL (≈ 2.08 µM)
O=C(Nc1ccc(Cl)c(C(F)(F)F)c1)C(CCl)C(=O)Nc1ccc(Cl)c(C(F)(F)F)c1				MIC [4]: 0.5 µg/mL (≈ 0.985 µM)
O=C(NC(=S)Nc1ccc(/C=C/c2ccc(=O)[nH]n2)cc1)c1ccc(Cl)c(Cl)c1	256 µg/mL (≈ 575 µM)	1020 µg/mL (≈ 2300 µM)	512 µg/mL (≈ 1150 µM)	
O=C(Nc1ccc(-c2ccc(=O)[nH]n2)cc1)Nc1ccc(Cl)c(C(F)(F)F)c1				MIC [4]: > 128 µg/mL; IC50 [5]: 1800 nM
N#Cc1ccc(Oc2cccc(NC(=O)Nc3ccc(Cl)c(C(F)(F)F)c3)c2)c(F)c1				MIC [4]: 0.5 µg/mL (≈ 1.11 µM)
O=c1ccc(-c2ccc(NS(=O)(=O)c3ccc(Cl)c(Cl)c3)cc2)n[nH]1	512 µg/mL (≈ 1290 µM)	1020 µg/mL (≈ 2580 µM)	256 µg/mL (≈ 646 µM)	
O=C(NC(=S)Nc1ccc(-c2ccc(=O)[nH]n2)cc1)c1ccc([N+](=O)[O-])cc1	> 1020 µg/mL	> 1020 µg/mL	512 µg/mL (≈ 1290 µM)	

Structure (SMILES)	MIC [1]	MIC [2]	MIC [3]	further results
O=c1ccc(-c2ccc(NS(=O)(=O)c3ccc(F)c(Cl)c3)cc2)n[nH]1	128 µg/mL (≈ 337 µM)	256 µg/mL (≈ 674 µM)	256 µg/mL (≈ 674 µM)	
O=C(NC(=S)Nc1ccc(-c2ccc(=O)[nH]n2)cc1)c1cccc(Br)c1	16 µg/mL (≈ 37.3 µM)	256 µg/mL (≈ 596 µM)	512 µg/mL (≈ 1190 µM)	
O=C(NC(=S)Nc1ccc(-c2ccc(=O)[nH]n2)cc1)c1ccc(Br)cc1	128 µg/mL (≈ 298 µM)	128 µg/mL (≈ 298 µM)	512 µg/mL (≈ 1190 µM)	
O=C(NC(=S)Nc1ccc(/C=C/c2ccc(=O)[nH]n2)cc1)c1cccc(Br)c1	1020 µg/mL (≈ 2250 µM)	256 µg/mL (≈ 562 µM)	512 µg/mL (≈ 1120 µM)	
O=c1ccc(-c2ccc(NS(=O)(=O)c3cccc(Cl)c3)cc2)n[nH]1	256 µg/mL (≈ 708 µM)	1020 µg/mL (≈ 2830 µM)	256 µg/mL (≈ 708 µM)	
COc1cccc2c1C(=O)c1c(O)c3c(c(O)c1C2=O)C[C@@](O)(C(=O)CO)C[C@@H]3O[C@H]1C[C@H](N)[C@H](O)[C@H](C)O1 [DOXORUBICIN]				fold change (FC) [6]: 3; fold change (FC) [7]: 3; Activity [8]: Active
CC(=O)N1CCN(c2ccc(OCC3COC(Cn4ccnc4)(c4ccc(Cl)cc4Cl)O3)cc2)CC1 (configuration not stated) [KETOCONAZOLE]			2 µg/mL (≈ 3.76 µM)	
O=c1ccc(-c2ccc(NC(=S)Nc3c(Cl)cc(Cl)cc3Cl)cc2)n[nH]1	128 µg/mL (≈ 301 µM)	256 µg/mL (≈ 601 µM)	64 µg/mL (≈ 150 µM)	
O=C(Nc1ccc(Br)cc1)Nc1ccc(-c2ccc(=O)[nH]n2)cc1	> 1020 µg/mL	> 1020 µg/mL	512 µg/mL (≈ 1330 µM)	
O=C1CCC(c2ccc(NC(=S)NC(=O)c3ccccc3)cc2)=NN1	512 µg/mL (≈ 1450 µM)	256 µg/mL (≈ 726 µM)	512 µg/mL (≈ 1450 µM)	
N#Cc1ccc(Oc2cccc(NC(=O)Nc3ccc(Cl)c(C(F)(F)F)c3)c2)cc1Cl				MIC [4]: 0.5 µg/mL (≈ 1.07 µM)
O=C(NC(=S)Nc1ccc(-c2ccc(=O)[nH]n2)cc1)c1ccc(Cl)c(Cl)c1	> 1020 µg/mL	> 1020 µg/mL	512 µg/mL (≈ 1220 µM)	
O=C(NC(=S)Nc1ccc(-c2ccc(=O)[nH]n2)cc1)c1ccc(Cl)cc1	256 µg/mL (≈ 665 µM)	512 µg/mL (≈ 1330 µM)	512 µg/mL (≈ 1330 µM)	
O=C(Nc1ccc(Oc2ccc(=O)[nH]n2)cc1)Nc1ccc(Cl)c(Cl)c1				MIC [4]: 0.5 µg/mL (≈ 1.28 µM)
O=c1ccc(-c2ccc(NC(=S)Nc3cccc(F)c3)cc2)n[nH]1	512 µg/mL (≈ 1500 µM)	> 1020 µg/mL	64 µg/mL (≈ 188 µM)	
O=c1ccc(-c2ccc(NS(=O)(=O)c3cccc(F)c3)cc2)n[nH]1	512 µg/mL (≈ 1480 µM)	1020 µg/mL (≈ 2970 µM)	256 µg/mL (≈ 741 µM)	
O=C1CCC(c2ccc(NC(=S)NC(=O)c3ccc([N+](=O)[O-])cc3)cc2)=NN1	512 µg/mL (≈ 1290 µM)	256 µg/mL (≈ 644 µM)	512 µg/mL (≈ 1290 µM)	
O=C1CCC(c2ccc(NC(=S)NC(=O)c3ccc(Cl)cc3)cc2)=NN1	512 µg/mL (≈ 1320 µM)	256 µg/mL (≈ 662 µM)	512 µg/mL (≈ 1320 µM)	
O=C(Nc1ccc(Oc2ccc(=O)[nH]n2)cc1)Nc1ccc(Cl)c(C(F)(F)F)c1				MIC [4]: > 128 µg/mL
O=c1ccc(-c2ccc(NC(=S)Nc3cccc(Cl)c3)cc2)n[nH]1	128 µg/mL (≈ 359 µM)	256 µg/mL (≈ 717 µM)	16 µg/mL (≈ 44.8 µM)	
O=C(Nc1ccc(Cl)c(C(F)(F)F)c1)Nc1ccc(Cl)c(C(F)(F)F)c1				MIC [4]: 0.25 µg/mL (≈ 0.599 µM); IC50 [5]: 1.13 nM
O=C(NC(=S)Nc1ccc(-c2ccc(=O)[nH]n2)cc1)c1ccccc1	256 µg/mL (≈ 731 µM)	256 µg/mL (≈ 731 µM)	512 µg/mL (≈ 1460 µM)	
O=C(NC(=S)Nc1ccc(-c2ccc(=O)[nH]n2)cc1)c1cccc(F)c1	128 µg/mL (≈ 347 µM)	256 µg/mL (≈ 695 µM)	512 µg/mL (≈ 1390 µM)	
O=c1ccc(-c2ccc(NC(=S)Nc3ccc(Cl)c(Cl)c3)cc2)n[nH]1	128 µg/mL (≈ 327 µM)	512 µg/mL (≈ 1310 µM)	32 µg/mL (≈ 81.8 µM)	

Reference: ChEMBL document CHEMBL6083209, “Pyridazinone-based derivatives as anticancer agents endowed with anti-microbial activity: molecular design, synthesis, and biological investigation” (RSC Med Chem, 2024)
